Consider 13 compounds from ChEMBL document CHEMBL1141864, “Structure-activity relationships in 1,4-benzodioxan-related compounds. 8.(1) {2-[2-(4-chlorobenzyloxy)phenoxy]ethyl}-[2-(2,6-dimethoxyphenoxy)ethyl]amine (clopenphendioxan) as a tool to highlight the involvement of alpha1D- and alpha1B-adrenoreceptor subtypes in the regulation of human PC-3 …” (J Med Chem, 2005).

Assay [1] deals with T1, Alpha-1A adrenergic receptor (Homo sapiens, UniProt P35348).
T1 sequence (P35348 whole entry): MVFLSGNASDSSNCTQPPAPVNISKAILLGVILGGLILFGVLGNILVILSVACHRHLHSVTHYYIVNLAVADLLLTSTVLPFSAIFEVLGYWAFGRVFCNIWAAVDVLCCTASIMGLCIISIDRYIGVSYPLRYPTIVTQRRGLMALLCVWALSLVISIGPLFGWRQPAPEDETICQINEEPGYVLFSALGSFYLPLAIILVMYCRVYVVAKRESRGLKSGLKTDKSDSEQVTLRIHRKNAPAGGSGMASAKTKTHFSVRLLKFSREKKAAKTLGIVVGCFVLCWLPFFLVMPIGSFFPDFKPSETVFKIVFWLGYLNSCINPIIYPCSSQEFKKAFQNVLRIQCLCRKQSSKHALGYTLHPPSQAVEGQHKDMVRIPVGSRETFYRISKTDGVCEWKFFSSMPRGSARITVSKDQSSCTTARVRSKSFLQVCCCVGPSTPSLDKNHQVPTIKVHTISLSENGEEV
In words: Displacement of [3H]prazosin from cloned human ADRA1A expressed in CHO cells. It counts as cell-based. Background: In a radioligand displacement assay an active substance lowers the binding of a labelled ligand.

Assay [2] concerns the target T2, Alpha-1D adrenergic receptor (Homo sapiens, UniProt P25100).
T2 sequence (P25100 whole entry): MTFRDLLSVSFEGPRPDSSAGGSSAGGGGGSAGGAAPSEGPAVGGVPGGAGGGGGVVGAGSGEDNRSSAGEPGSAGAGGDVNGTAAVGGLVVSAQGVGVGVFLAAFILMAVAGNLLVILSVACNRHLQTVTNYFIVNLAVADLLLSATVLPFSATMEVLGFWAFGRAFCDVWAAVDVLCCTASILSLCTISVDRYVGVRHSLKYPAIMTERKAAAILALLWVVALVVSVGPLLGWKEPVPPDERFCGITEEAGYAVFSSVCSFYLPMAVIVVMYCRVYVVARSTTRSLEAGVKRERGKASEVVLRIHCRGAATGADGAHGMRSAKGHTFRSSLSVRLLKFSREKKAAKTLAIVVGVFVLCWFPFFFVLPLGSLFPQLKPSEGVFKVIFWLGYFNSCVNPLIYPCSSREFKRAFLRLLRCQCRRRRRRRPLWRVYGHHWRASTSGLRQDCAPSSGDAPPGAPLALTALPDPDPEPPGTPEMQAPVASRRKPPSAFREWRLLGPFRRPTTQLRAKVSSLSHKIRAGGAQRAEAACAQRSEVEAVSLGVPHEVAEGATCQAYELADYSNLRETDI
In words: Displacement of [3H]prazosin from cloned human ADRA1D expressed in CHO cells. It counts as cell-based.

Assay [3] deals with T3, 5-hydroxytryptamine receptor 1A (Homo sapiens, UniProt P08908).
T3 sequence (P08908 whole entry): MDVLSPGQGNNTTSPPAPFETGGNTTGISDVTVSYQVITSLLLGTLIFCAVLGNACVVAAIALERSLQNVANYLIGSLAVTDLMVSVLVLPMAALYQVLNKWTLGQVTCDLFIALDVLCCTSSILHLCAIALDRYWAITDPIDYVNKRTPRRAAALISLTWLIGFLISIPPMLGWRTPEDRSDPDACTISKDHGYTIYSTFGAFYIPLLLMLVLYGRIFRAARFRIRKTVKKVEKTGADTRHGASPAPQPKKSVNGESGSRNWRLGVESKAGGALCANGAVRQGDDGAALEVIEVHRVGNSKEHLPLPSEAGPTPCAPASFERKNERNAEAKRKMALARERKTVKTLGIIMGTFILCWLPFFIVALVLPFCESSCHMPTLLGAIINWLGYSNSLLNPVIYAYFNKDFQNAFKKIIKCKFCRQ
In words: Displacement of [3H]8-hydroxy-2-(di-n-propylamino)tetralin from cloned human 5HT1A receptor expressed in HeLa cells. The assay is classed as cell-based. The gist of the method:
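Radioligand binding on cloned human receptors, with [3H]prazosin for α1 subtypes (CHO cells) and [3H]8-OH-DPAT for 5-HT1A (HeLa cells); each experiment in triplicate, Ki from two to three experiments agreeing within ±20%, reported as pKi.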

Assay [4] addresses T4, Alpha-1A adrenergic receptor (Rattus norvegicus) (UniProt P43140).
T4 sequence (whole entry): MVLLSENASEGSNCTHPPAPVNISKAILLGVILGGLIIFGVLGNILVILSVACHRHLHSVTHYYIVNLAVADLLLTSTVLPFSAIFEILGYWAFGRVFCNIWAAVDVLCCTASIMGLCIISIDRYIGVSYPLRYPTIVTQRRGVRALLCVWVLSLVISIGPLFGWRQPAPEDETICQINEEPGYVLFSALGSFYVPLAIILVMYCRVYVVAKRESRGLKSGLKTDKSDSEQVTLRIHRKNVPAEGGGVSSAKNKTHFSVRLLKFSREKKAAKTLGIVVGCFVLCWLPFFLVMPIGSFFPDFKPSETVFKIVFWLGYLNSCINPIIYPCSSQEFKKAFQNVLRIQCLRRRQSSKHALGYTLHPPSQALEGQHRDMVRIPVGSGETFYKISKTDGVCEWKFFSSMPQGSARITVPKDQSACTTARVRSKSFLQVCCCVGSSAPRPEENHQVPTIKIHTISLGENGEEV
In words: ADRA1A blocking activity assessed by antagonism of (-)-NE induced contractions on isolated rat prostatic vas deferens. It counts as functional, tissue-based. The gist of the method:
(§1)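 Isolated rat tissue: each antagonist concentration tested four times over 0.01–1 μM; pK_B calculated by van Rossum method from shifts of (-)-noradrenaline contraction curves (vas deferens, α1A; thoracic aorta, α1D) or (-)-phenylephrine contraction curves (spleen, α1B).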

Assay [5] deals with T5, Alpha-1D adrenergic receptor (Rattus norvegicus) (UniProt P23944).
T5 sequence (whole entry): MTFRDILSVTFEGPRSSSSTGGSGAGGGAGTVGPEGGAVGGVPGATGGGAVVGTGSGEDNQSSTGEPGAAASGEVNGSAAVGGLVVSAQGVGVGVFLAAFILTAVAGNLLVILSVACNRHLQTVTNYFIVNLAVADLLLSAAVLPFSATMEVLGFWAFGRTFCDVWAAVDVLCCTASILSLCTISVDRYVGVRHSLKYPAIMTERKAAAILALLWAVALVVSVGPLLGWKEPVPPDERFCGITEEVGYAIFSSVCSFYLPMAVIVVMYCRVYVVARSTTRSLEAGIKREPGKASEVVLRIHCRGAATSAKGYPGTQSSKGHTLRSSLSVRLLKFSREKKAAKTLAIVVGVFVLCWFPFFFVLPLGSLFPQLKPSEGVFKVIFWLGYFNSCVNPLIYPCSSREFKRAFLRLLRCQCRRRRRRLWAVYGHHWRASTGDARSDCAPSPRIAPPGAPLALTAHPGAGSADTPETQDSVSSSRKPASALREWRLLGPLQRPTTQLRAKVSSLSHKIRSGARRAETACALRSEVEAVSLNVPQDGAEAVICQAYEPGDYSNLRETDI
In words: ADRA1D blocking activity assessed by antagonism of (-)-NE induced contractions on isolated rat thoracic aorta. The assay is classed as functional, tissue-based. In a few lines: as §1

With `COc1cccc(OC)c1OCCNCCOc1ccccc1OCc1ccccc1Cl`, the Ki (as a rule, a measure of affinity in units of concentration, obtained from inhibition or displacement) in assay [1] is 1.41 nM; in assay [2] it was 0.251 nM; in assay [3] it was 4.79 nM. Further, the pKb (in general, the Kb on a negative log10 scale, so that one unit is a factor of ten) turned out to be 8.56 in assay [4] and 8.59 in assay [5].

With `COc1cccc(OC)c1OCCNCCOc1ccccc1OCc1cccc(Cl)c1`, the results for the Ki in assay [1], in assay [2] and in assay [3] were 0.251 nM, 0.0501 nM and 6.61 nM, respectively. The pKb in assay [4] was found to be 8.12; in assay [5], 8.72.

In the case of `COc1cccc(OC)c1OCCNCCOc1ccccc1OCc1ccc(Cl)cc1` [CLOPENPHENDIOXAN], the inhibition constant Ki in assay [1] was 0.251 nM; in assay [2] it was 0.0316 nM; in assay [3] it was 15.5 nM. Moreover, the values for the negative logarithm of the Kb (pKb) in assay [4] and in assay [5] were 8.17 and 9.11, respectively.

`COc1cccc(OC)c1OCCNCCOc1ccccc1OCc1ccccc1[N+](=O)[O-]`: the Ki in assay [1] was 7.94 nM; in assay [2], 0.912 nM; in assay [3], 24 nM. For the same compound, the pKb in assay [4] was 8.2; in assay [5], 8.95.

With `COc1cccc(OC)c1OCCNCCOc1ccccc1OCc1cccc(C)c1`, the results for the Ki in assay [1], in assay [2] and in assay [3] were 0.398 nM, 0.2 nM and 18.2 nM, respectively. The negative-log Kb (pKb) in assay [4] was found to be 8.3; in assay [5] it was 8.85.

`COc1cccc(OC)c1OCCNCCOc1ccccc1OCc1ccccc1C`: the results for the Ki in assay [1], in assay [2] and in assay [3] were 1.58 nM, 0.126 nM and 11.2 nM, respectively. Besides, the pKb was 7.81 in assay [4] and 8.64 in assay [5].

In the case of `COc1cccc(OC)c1OCCNCCOc1ccccc1OCc1cccc([N+](=O)[O-])c1`, the Ki is 0.316 nM in assay [1], 0.0631 nM in assay [2] and 20.9 nM in assay [3]. Besides, the pKb in assay [4] came to 8.85; in assay [5], 9.28.

Consider `COc1ccccc1COc1ccccc1OCCNCCOc1c(OC)cccc1OC`, for which the results for the Ki in assay [1], in assay [2] and in assay [3] were 2 nM, 2 nM and 23.4 nM, respectively. The pKb in assay [4] is 8.53; in assay [5] it was 8.86.

As to `COc1cccc(OC)c1OCCNCCOc1ccccc1OCc1ccc([N+](=O)[O-])cc1`, the figures for the Ki in assay [1], in assay [2] and in assay [3] were 1.26 nM, 0.0501 nM and 11.7 nM, respectively. In addition, the figures for the pKb in assay [4] and in assay [5] were 8.58 and 9.41, respectively.

In the case of `COc1cccc(OC)c1OCCNCCOc1ccccc1OCc1ccccc1`, the Ki in assay [1] was 0.468 nM; in assay [2] it was 0.0676 nM; in assay [3] it was 11.7 nM. Besides, the results for the pKb in assay [4] and in assay [5] were 8.39 and 9.37, respectively.

In the case of `COc1cccc(OC)c1OCCNCCOc1ccccc1OCc1ccc(C)cc1`, the Ki in assay [1] is 2 nM; in assay [2], 0.0631 nM; in assay [3], 22.4 nM. The pKb in assay [4] turned out to be 8.23; in assay [5], 9.12.

In the case of `COc1ccc(COc2ccccc2OCCNCCOc2c(OC)cccc2OC)cc1`, the Ki in assay [1] was 2 nM; in assay [2], 0.1 nM; in assay [3], 17.4 nM. The figures for the pKb in assay [4] and in assay [5] were 8.54 and 9.21, respectively.

As to `COc1cccc(COc2ccccc2OCCNCCOc2c(OC)cccc2OC)c1`, the values for the Ki in assay [1], in assay [2] and in assay [3] were 2 nM, 0.316 nM and 30.9 nM, respectively. For the same compound, the values for the pKb in assay [4] and in assay [5] were 8.3 and 9.12, respectively.
